Key:
[1] = Inhibition of Patella vulgata type 5 recombinant sulfatase expressed in Escherichia coli
Outline: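 Limpet sulfatase at pH 7 with 0–12.5 mM sulfamate; semi-logarithmic plots of residual activity over time, inactivation rates replotted against concentration to give Ki and kinact.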

[2] = Inhibition of abalone entrails type 8 recombinant sulfatase expressed in Escherichia coli by slow phase inactivation; design: species or system Haliotis corrugata
[3] = Chemical decomposition at pH 7 after 15 mins; conditions: buffer
Arylsulfatase = Arylsulfatase (Pseudomonas aeruginosa (strain ATCC 15692 / PAO1 / 1C / PRS 101 / LMG12228), UniProt P51691); test: Inhibition of Pseudomonas aeruginosa recombinant arylsulfatase A expressed in Escherichia coli
Arylsulfatase, sequence (P51691 whole entry): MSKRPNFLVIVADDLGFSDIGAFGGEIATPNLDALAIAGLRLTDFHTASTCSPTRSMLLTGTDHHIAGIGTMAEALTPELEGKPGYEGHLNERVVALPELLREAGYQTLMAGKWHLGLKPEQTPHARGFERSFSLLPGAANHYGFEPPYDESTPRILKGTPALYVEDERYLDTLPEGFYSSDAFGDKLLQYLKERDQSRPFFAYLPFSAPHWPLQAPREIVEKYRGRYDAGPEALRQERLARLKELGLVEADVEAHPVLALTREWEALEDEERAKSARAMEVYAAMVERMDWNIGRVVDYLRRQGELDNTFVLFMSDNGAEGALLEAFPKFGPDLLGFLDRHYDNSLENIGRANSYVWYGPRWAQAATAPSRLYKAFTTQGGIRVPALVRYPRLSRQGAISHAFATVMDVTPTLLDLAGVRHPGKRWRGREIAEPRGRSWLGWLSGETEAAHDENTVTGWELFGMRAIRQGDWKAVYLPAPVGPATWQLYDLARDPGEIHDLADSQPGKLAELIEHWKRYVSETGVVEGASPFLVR

[4] = Inhibition of Helix pomatia type H1 recombinant sulfatase expressed in Escherichia coli
Outline: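 Snail sulfatase incubated at pH 7 with 0–500 µM 3-nitrophenyl sulfamate; residual activity plotted semi-logarithmically against time, and pseudo-first-order rates replotted against inactivator concentration to fit Ki and kinact (E + I ⇌ E·I → E–P).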

[5] = Inhibition of abalone entrails type 8 recombinant sulfatase expressed in Escherichia coli by fast phase inactivation; design: species or system Haliotis corrugata
[6] = Dissociation constant, pKa of the compound; assay type: physicochemical

| Compound | Ki [1] | Ki [2] | decomposed at 0.25 h [3] | Ki (Arylsulfatase) | Ki [4] | Ki [5] | pKa [6] |
| --- | --- | --- | --- | --- | --- | --- | --- |
| NS(=O)(=O)Oc1cccc([N+](=O)[O-])c1 | 980 µM | 5000 µM | 4.2% | 0.13 µM | 35 µM | 1600 µM |  |
| O=[N+]([O-])c1ccc(OS(=O)(=O)O)cc1 |  |  |  |  |  |  | 7.14 |
